Drawing on ChEMBL document CHEMBL1131017, “Synthesis and evaluation of peptidyl Michael acceptors that inactivate human rhinovirus 3C protease and inhibit virus replication” (J Med Chem, 1998), this text covers IC50 and inhibition for 14 molecules.

As a reminder, the IC50 is the point on the concentration scale where inhibition reaches its midpoint. A higher IC50 goes with lower potency. For orientation: inhibition means the share of the control response that was lost under treatment. Read a low inhibition as a weak effect.

One assay relates to HeLa. Nature of the assay: Antiviral activity measured in cell culture assay, inhibiting plaque formation by 50% at subumolar concentrations. It is filed as functional, cell-based. As to conditions: Homo sapiens. The essentials:
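HeLa monolayers (confluent) were infected with HRV-14 at 100 PFU/plate. After 30 min adsorption they were overlaid with maintenance medium containing 0.5% agarose plus compound at various concentrations, then held 48 h at 35 °C. Cells were formalin-fixed and crystal violet-stained. Duplicate plaque counts were converted to percent of control and the IC50 interpolated. Runs were repeated 2–3 times, the highest interpolated IC50 reported, and enviroxime was included as control.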

The target of assay [1] is T1, Human rhinovirus A protease (Human rhinovirus sp.) (UniProt Q4U254).
T1 sequence (whole entry): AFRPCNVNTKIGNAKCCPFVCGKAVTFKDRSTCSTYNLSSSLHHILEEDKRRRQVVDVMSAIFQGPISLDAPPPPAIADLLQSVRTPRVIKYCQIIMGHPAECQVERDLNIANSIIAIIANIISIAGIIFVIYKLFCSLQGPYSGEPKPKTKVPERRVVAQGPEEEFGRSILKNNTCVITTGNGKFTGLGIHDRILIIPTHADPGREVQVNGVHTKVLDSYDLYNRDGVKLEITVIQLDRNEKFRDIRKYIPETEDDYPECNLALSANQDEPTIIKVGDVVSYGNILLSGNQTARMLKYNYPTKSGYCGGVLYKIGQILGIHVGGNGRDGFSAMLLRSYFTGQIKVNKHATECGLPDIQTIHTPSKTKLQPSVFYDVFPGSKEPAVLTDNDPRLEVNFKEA
Nature of the assay: Percent inhibition of HRV-14 3C protease was measured at a concentration of 1 ug/mL.

Assay [2] concerns the target T1, Human rhinovirus A protease (Human rhinovirus sp.). Nature of the assay: Percent inhibition of HRV-14 3C protease was measured at a concentration of 100 ug/mL(average of duplicates which agreed within +/- 10%).
Assay [3] has the same target. Nature of the assay: Percent inhibition of HRV-14 3C protease was measured at a concentration of 5 ug/mL (average of duplicates which agreed within +/- 10%).

≈ marks a conversion by molar mass, not a printed value. Non-standard residues stand in square brackets, D forms with d. Residues, ends and D or L forms follow the SMILES beside them. ξ: configuration not given here. *: point of attachment. X1 = COC(=O)/C=C/[C@H](CCC(N)=O)N*; ξE = NC(CCC(=O)O)C(=O)O; Boc = CC(C)(C)OC(=O)*; OtBu = CC(C)(C)O*

For `COC(=O)/C=C/[C@H](CCC(N)=O)NC(=O)[C@H](Cc1ccccc1)NC(=O)[C@H](CC(C)C)NC(=O)[C@@H](NC(=O)C(CCC(=O)OC(C)(C)C)NC(=O)OC(C)(C)C)C(C)C` (stereo not given in full) (Boc-[ξE](OtBu)VLF-X1), half-maximal inhibition with HeLa (IC50) required 4.5 µg/mL (≈ 5.42 µM). Further, the inhibition in assay [1] worked out at 100%.
`CCOC(=O)/C=C/C(CCC(N)=O)NC(=O)OC(C)(C)C` (stereo not given) gave a half-maximal inhibitory concentration (IC50) in the assay on HeLa of more than 10 µg/mL. In assay [2], the inhibition is 27%.
Regarding `COC(=O)/C=C/C(CCC(N)=O)NC(=O)OC(C)(C)C` (stereo not given), the inhibition in assay [2] was 18%.
On to `COC(=O)/C=C/[C@H](CCC(N)=O)NC(=O)[C@H](Cc1ccccc1)NC(=O)[C@H](CC(C)C)NC(=O)[C@@H](NC(=O)OCc1ccccc1)C(C)C`, for which, in the assay on HeLa, it took 0.93 µg/mL (≈ 1.37 µM) to reach half-maximal inhibition (IC50). The molecule further gave an inhibition in assay [1] of 100%.
Turning to `COC(=O)/C=C/[C@H](CCC(N)=O)NC(=O)[C@H](Cc1ccccc1)NC(=O)[C@H](CC(C)C)NC(=O)[C@@H](NC(=O)[C@@H](N)CCC(=O)O)C(C)C`, the IC50 in the assay on HeLa was more than 10 µg/mL.
In the assay with HeLa, `CCOC(=O)/C=C/C(CCC(N)=O)NC(=O)C(Cc1ccccc1)NC(=O)OC(C)(C)C` (stereo not given) displayed an IC50 of more than 10 µg/mL. The molecule also had an inhibition in assay [2] of 39%.
In the assay with HeLa, `CCOC(=O)/C=C/[C@H](CCC(N)=O)NC(=O)[C@H](Cc1ccccc1)NC(=O)[C@H](CC(C)C)NC(=O)[C@@H](NC(=O)OC(C)(C)C)C(C)C` displayed an IC50 of 0.41 µg/mL (≈ 0.621 µM). In assay [1], the inhibition amounted to 100%.
`COC(=O)/C=C/C(CCC(N)=O)NC(=O)C(Cc1ccccc1)NC(=O)OC(C)(C)C` (stereo not given): the IC50 with HeLa is more than 10 µg/mL. This molecule displayed an inhibition in assay [2] of 42%.
The molecule `COC(=O)/C=C/[C@H](CCC(N)=O)NC(=O)[C@H](Cc1ccccc1)NC(=O)[C@H](CC(C)C)NC(=O)[C@H](NC(=O)[C@@H](N)CCC(=O)O)C(C)C` came in with an inhibition in assay [1] of 100%.
With `NC(=O)CCC(/C=C/S(=O)(=O)c1ccccc1)NC(=O)C(Cc1ccccc1)NC(=O)OCc1ccccc1` (stereo not given), the 50% inhibitory concentration (IC50) in the assay on HeLa was more than 10 µg/mL. Also, the inhibition in assay [2] was found to be 42%.
In the case of `CC(C)C[C@H](NC(=O)[C@@H](NC(=O)OC(C)(C)C)C(C)C)C(=O)N[C@@H](Cc1ccccc1)C(=O)N[C@H](/C=C/C(=O)O)CCC(N)=O`, in the assay with HeLa, the IC50 is more than 10 µg/mL. In addition, the inhibition in assay [1] was determined as 43%.
On to `CCOC(=O)/C=C/C(CCC(N)=O)NC(=O)OCc1ccccc1` (stereo not given), for which the IC50 in the assay with HeLa is more than 10 µg/mL. This molecule had an inhibition in assay [2] of 18%.
Regarding `COC(=O)/C=C/[C@H](CCC(N)=O)NC(=O)[C@H](Cc1ccccc1)NC(=O)[C@H](CC(C)C)NC(=O)[C@@H](NC(=O)OC(C)(C)C)C(C)C`, it took 0.74 µg/mL (≈ 1.15 µM) to reach half-maximal inhibition in the assay with HeLa (IC50). In assay [1], the inhibition turned out to be 100%.
`COC(=O)/C=C/C(CCC(N)=O)NC(=O)C(Cc1ccccc1)NC(=O)OCc1ccccc1` (stereo not given) gave a 50% inhibitory concentration (IC50) in the assay with HeLa of 3.2 µg/mL (≈ 6.84 µM). For the same molecule, the inhibition in assay [3] worked out at 51%.
